PfGluPho inh: PfG6PD (Plasmodium falciparum) enzyme inhibition. PfGluPho enzyme, NADPH resazurin-diaphorase fluorescence. inhibition, % at 20 µM. 350,000 compounds, 0.78% hits. AID 504690;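 active = inhibition reaching at least a set limit at 20 µM in the primary screen, cut at about 59% in these data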;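 note: 0% = DMSO wells with substrate and 100% = DMSO wells lacking glucose-6-phosphate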
Diaphorase act: counter-screen for diaphorase-based assays: diaphorase activators and chemical reducers; Diaphorase/resazurin coupled assay, resorufin fluorescence, 16 min; stronger effect = higher value; 1 = vehicle wells, 0 = NADH-free wells; activation factor at 20 µM; 190,000 compounds, 0.005% hits;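 active = diaphorase activity raised at least twofold by the compound at 20 µM; inactive = activation factor below 2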
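Test system: Clostridium kluyveri diaphorase, purified enzyme; input: enzyme 0.07 U/mL final; buffer or medium: 50 mM HEPES pH 7.4 with 4.542 mM MgCl2, 0.005% Tween 20; also added: 0.114 mM NADH and 0.1 mM resazurin, final amounts; schedule: 16 min enzyme reaction, ambient temperature; technique: fluorescence of resorufin, 544 nm excitation, 590 nm emission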
G6PDH CS: L. mesenteroides G6PDH inhibition counter-screen | AID 1020 | inhibition, % at 5 µM | Purified L. mesenteroides G6PDH, diaphorase/resazurin coupled fluorescence, 45 min | 200,000 compounds, 0.12% hits; in the data active = inhibition above about 50%
HKDC1 inhibitor: inhibitors of human hexokinase HKDC1; 340,000 compounds, 0.16% hits; Q2TB90; AID 493160; inhibition, % at 20 µM; recombinant HKDC1, G6PDH/diaphorase resazurin coupled fluorescence;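 active = inhibition above about 35% when tested at 20 µM, limit read from the data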;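 note: plate controls were DMSO wells with enzyme for no effect and DMSO wells lacking enzyme for full effect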
Target sequence (Q2TB90 whole entry, looked up): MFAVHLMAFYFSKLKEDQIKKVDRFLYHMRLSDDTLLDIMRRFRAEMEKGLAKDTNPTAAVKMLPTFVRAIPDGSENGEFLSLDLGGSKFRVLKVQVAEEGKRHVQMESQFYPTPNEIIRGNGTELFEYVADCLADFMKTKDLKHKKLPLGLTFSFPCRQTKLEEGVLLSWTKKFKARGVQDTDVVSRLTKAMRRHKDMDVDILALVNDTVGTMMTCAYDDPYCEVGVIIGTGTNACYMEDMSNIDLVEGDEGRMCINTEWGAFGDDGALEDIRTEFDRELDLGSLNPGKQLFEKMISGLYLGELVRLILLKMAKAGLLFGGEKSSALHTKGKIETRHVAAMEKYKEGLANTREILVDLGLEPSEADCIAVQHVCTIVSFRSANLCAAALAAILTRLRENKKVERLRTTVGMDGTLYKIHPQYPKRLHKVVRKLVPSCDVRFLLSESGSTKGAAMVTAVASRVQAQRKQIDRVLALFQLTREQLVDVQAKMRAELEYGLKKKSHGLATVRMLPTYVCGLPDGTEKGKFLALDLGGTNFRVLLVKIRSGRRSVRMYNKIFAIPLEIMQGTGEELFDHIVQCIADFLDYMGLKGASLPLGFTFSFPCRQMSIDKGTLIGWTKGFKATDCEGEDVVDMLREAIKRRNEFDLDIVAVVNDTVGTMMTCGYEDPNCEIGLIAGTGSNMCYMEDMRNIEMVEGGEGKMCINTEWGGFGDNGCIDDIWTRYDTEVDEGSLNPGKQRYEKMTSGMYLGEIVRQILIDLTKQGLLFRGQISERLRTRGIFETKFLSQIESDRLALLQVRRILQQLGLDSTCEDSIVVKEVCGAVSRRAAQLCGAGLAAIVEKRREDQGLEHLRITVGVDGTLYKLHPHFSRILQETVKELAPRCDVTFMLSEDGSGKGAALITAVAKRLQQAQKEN
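test system = in-house recombinant HK5 (HKDC1) enzyme | amount = HKDC1 at 5 µg/mL | control set = DMSO-enzyme wells negative, buffer-substituted wells positive | compound = one dose of 20 µM, 1% DMSO | schedule = reaction time 90 min, room temperature, protected from light | technique = resorufin fluorescence at 613 nm | reagent = glucose with 1 mM ATP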
Diaph inh CS: diaphorase inhibition or chemical oxidation counter-screen | diaphorase resazurin-to-resorufin fluorescence, NADH, 16 min; bacterial (C. kluyveri) enzyme, not human | inhibition, % at 20 µM | 190,000 compounds, 0.69% hits;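 active = primary screen inhibition at 20 µM above a set limit, cut at about 50% in these data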;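 note: plate controls were DMSO with full reaction for no effect and wells lacking NADH for full effect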
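System: Diaphorase enzyme from Clostridium kluyveri | Amount: Enzyme working solution with 0.14 U/mL diaphorase | Benchmarks: No-NADH positive control and DMSO neutral control | Signal: Fluorescence of resorufin formed from resazurin, Ex 544/Em 590 nm | Schedule: 16-min room-temperature incubation before reading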
PfG6PD confirm: confirmation of Plasmodium falciparum G6PD inhibitors; inhibition, % at 20 µM; AID 504753; shares compounds with PfGluPho inh; 2,400 compounds, 34% hits; recombinant PfGluPho, NADPH-diaphorase-resazurin fluorescence;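 active = inhibition of at least 50% at 20 µM in any single replicate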;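 note: 0% = DMSO with substrate and 100% = DMSO lacking glucose-6-phosphate substrate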
Diaph ctr 10uM: counter-screen for P. falciparum G6PD inhibitors: diaphorase inhibitors, oxidizers; diaphorase-coupled resazurin reduction, fluorescence, NADPH 10 uM; inhibition, % at 20 µM; shares compounds with PfGluPho inh; 820 compounds, 39% hits; AID 504862;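 active = average inhibition reaching 50% or more with the compound at 20 µM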;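 note: resorufin red fluorescence formed as diaphorase reduces resazurin using NADPH; 0% = DMSO with enzyme and 100% = DMSO without enzyme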
Diaphorase 30uM: counter-screen for P. falciparum G6PD inhibitors: diaphorase inhibitors, oxidizers; shares compounds with PfGluPho inh; Diaphorase/resazurin coupled assay, resorufin fluorescence, 30 uM NADPH; 820 compounds, 29% hits; inhibition, % at 20 µM;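 active = inhibition averaging 50% or more, tested at 20 µM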;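 note: 0% = DMSO with enzyme and 100% = DMSO wells lacking diaphorase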
* hit, by the source's call. An excerpt weighted towards active compounds, which were near 1.3% of everything screened.

For Cc1cc(C)n2nc(-c3ccc(Br)cc3)cc2n1 the results were PfGluPho inh 41.8 and HKDC1 inhibitor 2.4.
Screening Cc1ccc(NC(=S)NNC(=S)Nc2ccc(C)cc2)cc1 returned PfGluPho inh 78.0*, HKDC1 inhibitor -10.0 and PfG6PD confirm 11.3.
Screening Cc1nn(-c2ccccc2)c(Cl)c1/C=N/Nc1nc2ccccc2n1C returned PfGluPho inh 101.5*, Diaphorase act 1, G6PDH CS -11.6, HKDC1 inhibitor -8.0, Diaph inh CS 2.2, PfG6PD confirm 46.9*, Diaph ctr 10uM 36.9 and Diaphorase 30uM 38.0.
Screening COc1ccc2c(c1)-c1ccccc1S(=O)(=O)N2C returned PfGluPho inh 59.5*, Diaphorase act 0.9, G6PDH CS 6.4, HKDC1 inhibitor 5.4, Diaph inh CS 12.8 and PfG6PD confirm 29.9.
Screening Cc1cc(C(=O)COc2cccc(-n3cnnn3)c2)c(C)n1-c1ccccc1 returned PfGluPho inh 74.1*, Diaphorase act 0.8, G6PDH CS 1.9, HKDC1 inhibitor -2.8, Diaph inh CS 17.0 and PfG6PD confirm 26.4.
Screening O=c1c(O)c(-c2ccccc2)oc2cc(O)cc(O)c12 returned PfGluPho inh -30.5 and HKDC1 inhibitor -1.8.
For Cc1cccc(S(=O)(=O)Nc2ccc(C)c3c2OC(C)(C)C3)c1 the results were PfGluPho inh 107.1*, Diaphorase act 1, G6PDH CS 1.8, HKDC1 inhibitor 0.8, Diaph inh CS -2.5 and PfG6PD confirm 48.6.
OCCN1CCN(C(=S)c2ccc(Cl)cc2)CC1 was read as PfGluPho inh 56.4, Diaphorase act 0.9, G6PDH CS -4.5, HKDC1 inhibitor -2.8 and Diaph inh CS 7.8.
Screening COc1ccc(-c2cc3nc(C)cc(C)n3n2)cc1 returned PfGluPho inh 60.5*, Diaphorase act 0.9, G6PDH CS -1.5, HKDC1 inhibitor -1.1, Diaph inh CS 10.7 and PfG6PD confirm 20.2.
Screening Oc1ccc(N2CCN(c3nc(-c4cccs4)nc4ccccc34)CC2)cc1 returned PfGluPho inh 60.4*, HKDC1 inhibitor 8.9 and PfG6PD confirm 6.4.
For O=c1c2cn[nH]c2[nH]c(=S)n1-c1ccccc1 the results were PfGluPho inh 59.5*, Diaphorase act 0.4, G6PDH CS 7.3, HKDC1 inhibitor -1.9, Diaph inh CS 60.6* and PfG6PD confirm 0.1.
For Nc1nc2ccccc2n1/N=C/c1cccnc1 the results were PfGluPho inh 18.6 and HKDC1 inhibitor -4.9.
Screening Cc1nc(N2CCC(C)CC2)c2c(C)c(C(=O)Nc3cccc(C(F)(F)F)c3)sc2n1 returned PfGluPho inh 8.4, Diaphorase act 0.9, G6PDH CS 4.2, HKDC1 inhibitor 0.3 and Diaph inh CS 14.0.
Screening CC(=O)n1cc([C@H]2C=C(C(=O)N3CCN(Cc4ccccc4)CC3)O[C@@H](OCCCCO)C2)c2ccccc21 returned PfGluPho inh 11.0, Diaphorase act 0.7, G6PDH CS -0.9, HKDC1 inhibitor -0.7 and Diaph inh CS 34.7.
For Cc1ccc(NC(=O)c2sc(=S)n(-c3cc(C)ccc3F)c2N)cc1 the results were PfGluPho inh 75.3*, Diaphorase act 1, G6PDH CS 7.1, HKDC1 inhibitor -8.2, Diaph inh CS 2.8 and PfG6PD confirm 25.1.
For Cc1cccc(C(=O)Nc2ccc(C(=O)c3ccccc3)cc2)c1 the results were PfGluPho inh 63.1*, HKDC1 inhibitor -0.2 and PfG6PD confirm 6.1.
For Cc1cc(C)c(S(=O)(=O)Nc2ccc3c4c(cccc24)CC3)c(C)c1 the results were PfGluPho inh 90.5*, Diaphorase act 0.9, G6PDH CS 9.2, HKDC1 inhibitor 3.9, Diaph inh CS 12.5 and PfG6PD confirm 30.0.
For CN1C(=O)c2ccccc2C(C(=O)O)C1c1cccc([N+](=O)[O-])c1 (centres undefined) the results were PfGluPho inh -10.2, Diaphorase act 0.9, G6PDH CS 9.6, HKDC1 inhibitor -8.9 and Diaph inh CS 11.8.
`COc1ccc(CCn2ccc(O)c(Cc3ccc(Cl)cc3)c2=O)cc1OC` gave PfGluPho inh 27.6, Diaphorase act 0.9, G6PDH CS 1.4, HKDC1 inhibitor -6.0 and Diaph inh CS 14.9.
Screening COC(=O)CCCC1=CC2=C(c3ccccc3)C(=O)C(C)(OC(=O)C3CCCC3)C(=O)C2=CN1C1CC1 (centres undefined) returned PfGluPho inh 14.4 and HKDC1 inhibitor 10.6.
O=C(c1ccc(Br)o1)N1CCN(c2ccc3nnc(-c4ccccc4)n3n2)CC1 was read as PfGluPho inh 3.1, Diaphorase act 0.6, G6PDH CS -19.0, HKDC1 inhibitor 5.7 and Diaph inh CS 37.5.
`COc1ccc(C2C(C#N)=C(N)Oc3cc(C)n(Cc4ccco4)c(=O)c32)cc1` (centres undefined) gave PfGluPho inh 23.0, Diaphorase act 0.8, G6PDH CS 3.9, HKDC1 inhibitor 1.3 and Diaph inh CS 16.2.
For COc1ccc(F)cc1S(=O)(=O)Nc1ccc(C)cc1 the results were PfGluPho inh 63.4*, Diaphorase act 1, G6PDH CS -4.9, HKDC1 inhibitor -6.2, Diaph inh CS -1.6 and PfG6PD confirm 36.8.
Screening COc1ccc(NC(=O)c2ccc(-n3cccn3)c([N+](=O)[O-])c2)cc1 returned PfGluPho inh 35.2, Diaphorase act 0.9, G6PDH CS 2.3, HKDC1 inhibitor -7.0 and Diaph inh CS 14.3.
`O=C(CSc1nnc(SCC(=O)c2ccco2)s1)c1ccco1` gave PfGluPho inh 0.7, Diaphorase act 1, G6PDH CS 3.9, HKDC1 inhibitor 2.6 and Diaph inh CS 3.1.
For CCOC(=O)C1C(=O)OC2(CCCCC2)C1C(=O)OCC (centres undefined) the results were PfGluPho inh -9.0, Diaphorase act 1, G6PDH CS 0.8, HKDC1 inhibitor -6.0 and Diaph inh CS 3.1.
For Cc1ccc(/C=C/C(=O)NCc2ccc(S(N)(=O)=O)cc2)o1 the results were PfGluPho inh 67.8*, Diaphorase act 0.8, G6PDH CS 20.1, HKDC1 inhibitor -3.5, Diaph inh CS 21.7, PfG6PD confirm 58.4*, Diaph ctr 10uM -18.7 and Diaphorase 30uM -2.5.
For Oc1c(I)cc(I)c2cccnc12 the results were PfGluPho inh 65.2*, Diaphorase act 0.8, G6PDH CS 22.7, HKDC1 inhibitor -11.2, Diaph inh CS 24.2 and PfG6PD confirm 5.0.
